Measured values taken from ChEMBL document CHEMBL2406910, “Structures and potential antitumor activity of sesterterpenes from the marine sponge Hyrtios communis” (J Nat Prod, 2013).

How the values were obtained:
T47D = assay: Antiproliferative activity against human T47D cells after 48 hrs by SRB assay; type: functional, cell-based
Outline: (§1)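 Human breast tumor T47D and MDA-MB-231 cells (ATCC) were treated with compounds for 48 h, and proliferation/viability was measured. […] Cycloheximide and rotenone served as positive controls.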

[1] = Inhibition of hypoxia-induced HIF-1 activation in human T47D cells by luciferase reporter gene assay; type: cell-based
Outline: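 T47D cells carrying the reporter were incubated under hypoxia (1% O2) for 16 h while exposed to a range of compound concentrations. […] Cycloheximide and rotenone served as positive controls.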

MDA-MB-231 = assay: Antiproliferative activity against human MDA-MB-231 cells after 48 hrs by SRB assay; type: functional, cell-based; details: MDA-MB-231, 48 h; outline: as §1

| SMILES | IC50 (T47D) [µM] | IC50 [1] [µM] | IC50 (MDA-MB-231) [µM] |
| --- | --- | --- | --- |
| CC1=C(CC/C(C)=C/CC/C(C)=C/CCC2=CC(=O)OC2O)C(C)(C)CCC1 (configuration not stated) [LUFFARIELLOLIDE] | 5.1 | 3.6 | 4.5 |
| CC1=C(CC/C(C)=C/CC/C(C)=C/C[C@@H](O)C2=CC(=O)OC2)C(C)(C)CCC1 | > 10 | – | > 10 |
| CC1=C(CCC(C)(O)/C=C/C/C(C)=C/CCC2=CC(=O)OC2O)C(C)(C)CCC1 (configuration not stated) | > 10 | – | > 10 |
| CC(=O)O[C@H](C/C=C(\C)CC/C=C(\C)CCC1=C(C)CCC(=O)C1(C)C)C1=CC(=O)OC1 | > 10 | 3.5 | > 10 |
| CC(=O)CCCC(C)(C)C(=O)CC/C(C)=C/CC/C(C)=C/CCC1=CC(=O)OC1O (configuration not stated) | > 10 | – | > 10 |
| C=C(CCC1=C(C)CCCC1(C)C)C(O)CC/C(C)=C/CCC1=CC(=O)OC1O (configuration not stated) | > 10 | 7.1 | > 10 |
| CC1=C(CC/C(C)=C/CC/C(C)=C/C[C@@H](O)C2=CC(=O)OC2)C(C)(C)C(=O)CC1 | > 10 | 3.2 | > 10 |
| CC1=C(CC/C(C)=C/CC/C(C)=C/CCC2=CC(=O)OC2O)C(C)(C)CCC1O (configuration not stated) | > 10 | – | > 10 |
| C=C1CCCC(C)(C)C1(O)CC/C(C)=C/CC/C(C)=C/CCC1=CC(=O)OC1O (configuration not stated) | > 10 | – | > 10 |
| CC1=C(CC/C(C)=C/CC/C(C)=C/CCC2=CC(=O)OC2O)C(C)(C)CCC1=O (configuration not stated) [ACANTHOLIDE B] | > 10 | – | > 10 |
| CC1=C(CC/C(C)=C/CC/C(C)=C/CCC2=CC(=O)OC2O)C(C)(C)C(=O)CC1 (configuration not stated) | > 10 | 6.2 | > 10 |
